PLAP activator – human PLAP activation; P05187; purified PLAP enzyme, luminescent substrate read-out; hits give high values; activation fold at 20 µM; actives 1.2% (n = 96,000); AID 696; in the data active = activation fold above about 2
Target sequence (P05187 whole entry, looked up): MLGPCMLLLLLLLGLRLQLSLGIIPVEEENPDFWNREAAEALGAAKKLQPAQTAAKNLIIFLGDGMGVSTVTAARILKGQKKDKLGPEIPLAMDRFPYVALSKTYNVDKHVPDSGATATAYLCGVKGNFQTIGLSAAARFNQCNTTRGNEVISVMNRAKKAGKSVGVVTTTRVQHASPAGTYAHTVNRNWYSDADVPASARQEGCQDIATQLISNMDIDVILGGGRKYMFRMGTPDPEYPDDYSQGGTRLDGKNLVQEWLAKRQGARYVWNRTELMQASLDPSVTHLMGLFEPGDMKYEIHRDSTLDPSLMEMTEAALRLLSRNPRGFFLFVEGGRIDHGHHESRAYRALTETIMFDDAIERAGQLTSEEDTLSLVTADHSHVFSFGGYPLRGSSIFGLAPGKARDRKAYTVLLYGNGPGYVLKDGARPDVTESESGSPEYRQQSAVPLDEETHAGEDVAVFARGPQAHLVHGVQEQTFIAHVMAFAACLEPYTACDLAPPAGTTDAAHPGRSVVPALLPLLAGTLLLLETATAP
PLK1 kinase inh – inhibitors of human PLK1 kinase; P53350; recombinant PLK1 kinase, TR-FRET peptide phosphorylation; actives 0.53% (n = 97,000); inhibition, % at 10 µM;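 active = inhibition of 50% or more in the single-concentration screen; inactive = inhibition below 50%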;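 note: 0% = DMSO max control and 100% = H-89 dihydrochloride min control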
Rev-RRE block – inhibitors of HIV-1 Rev-RRE RNA interaction | P05866 | Rev peptide-RRE RNA binding, FRET | inhibition, % at 8 µM | actives 0.79% (n = 97,000) | AID 704;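 active = inhibition above the screen-wide mean plus 3 SD, cut at about 35% in these data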;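 note: 0% = median DMSO wells and 100% = median Neomycin B control wells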
Target sequence (P05866 whole entry, looked up): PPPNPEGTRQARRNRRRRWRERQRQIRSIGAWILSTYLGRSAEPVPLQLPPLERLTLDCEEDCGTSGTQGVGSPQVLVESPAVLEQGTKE
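assay system = Cy5-tagged RRE RNA duplex with fluorescein-tagged Rev peptide | incubation = 5 + 15 min at 25 °C | also added = labelled Rev peptide | measure = % inhibition of FRET ratio versus controls | benchmarks = DMSO wells as 0% and neomycin B wells as 100% inhibition | measured by = FRET fluorescence readout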
LYP act – activators of human LYP (PTPN22) phosphatase; Q9Y2R2; AID 697; recombinant LYP, DiFMUP fluorescence; 0 = plate median, 100 = signal doubled; actives 0.11% (n = 96,000); activation, % at 2 µM;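 active = activation at 2 µM above a set limit, the mean plus 5 SD, cut at about 37% in these data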
Plk1 PBD FP – Plk1 (human) PBD binding inhibition. P53350. Plk1 PBD phosphopeptide binding, fluorescence polarization. inhibition, %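 (tested at about 20 µM)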. actives 0.13% (n = 97,000); in the data active = inhibition above about 34%, passing the limit was not always enough
PTPN22 inh 2 – blocks human PTPN22 phosphatase activity | Q9Y2R2 | recombinant LYP catalytic domain, DiFMUP fluorescence | inhibition, % at 2 µM | actives 0.21% (n = 96,000) | AID 640;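 active = inhibition at 2 µM at or above a set limit, the screen mean plus 3 SD, cut at about 24% in these data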;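 note: 0% = DMSO with enzyme and 100% = enzyme fully blocked by orthovanadate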
* hit, by the source's call; nt = no result given; [ ] = another dose, or the depositor's remark. A selection: hits, their analogues and other compounds. The true share with any hit is near 2.7%.

SMILES | PLAP activator | PLK1 kinase inh | Rev-RRE block | LYP act | Plk1 PBD FP | PTPN22 inh 2
Cc1nn(CC(=O)NNC(=S)Nc2ccccc2)c(C)c1[N+](=O)[O-] | 1.9 | -5 | 3 | -5 | -17 | 8
COc1ccc(-c2nn(-c3ccccc3)cc2C(=O)NCCCn2ccnc2)cc1 | 2.6* | -9 | 8 | -7 | -5 | 6
O=C(CN1CCN(CC(=O)Nc2ccccc2C(F)(F)F)CC1)Nc1ccccc1F | 1.2 | -8 | 5 | 4 | 6 | -8
CCOC(=O)c1sc(NC(=O)CSc2n[nH]c(-c3ccccc3)n2)c(C#N)c1C | 1.7 | nt | nt | nt | nt | nt
CCC(C(=O)NC1CCCC1)N(Cc1ccc2c(c1)OCO2)C(=O)c1snc(C(N)=O)c1N (stereo not given) | 0.9 | -10 | 6 | 1 | 5 | -2
CCc1ccc(-n2c(O)cnc2Nc2nc(C)cc(C)n2)cc1 | 2.7* | -7 | nt | -5 | 1 | 3
O=P(/C(=N/O)Sc1ccccc1)(N1CCOCC1)N1CCOCC1 | 1.1 | -1 | 0 | 15 | -5 | -16
c1ccc2c(c1)ncn2-c1ncnc2sc3c(c12)CCCC3 | 1 | -6 | 4 | -5 | -20 | 7
CCC(C)(C)NC(=O)CN(C(=O)CNS(=O)(=O)c1ccc(C)cc1)c1ccc2c(c1)OCCO2 | 2* | -8 | 8 | 8 | -35 | -11
CCOc1ccc(N(CC(=O)NC(C)CC)S(=O)(=O)c2c(C)noc2C)cc1 (stereo not given) | 1.1 | 63* | 5 | nt | 18 | nt
Cc1c(-n2cc(C(=O)c3cc(Br)ccc3O)cc(C#N)c2=O)c(=O)n(-c2ccccc2)n1C | 1.2 | -13 | 74*[fluorescence artefact?] | -11 | -76 | 9
O=C(Nc1nc2ccccc2[nH]1)C1CC(=O)N(c2ccc3c(c2)OCCO3)C1 (stereo not given) | 2.9* | 0 | 2 | 19 | -20 | -20
CN(Cc1ccccc1)c1nc2c(c(=O)n(C)c(=O)n2C)n1CCCc1ccccc1 | 2.1* | -11 | -1 | -1 | -28 | 2
CCOC(=O)c1cnc(SCc2cccc3ccccc23)nc1N | 0.8 | -38 | 10 | 4 | 6 | -2
CN(CC(=O)NCC1CCCO1)S(=O)(=O)c1cc(Cl)ccc1Cl (stereo not given) | 1.1 | -14 | -3 | -14 | -1 | 13
CC1CN(Cc2nc3c(c(=O)[nH]c(=O)n3C)n2CCN2CCOCC2)CC(C)O1 (stereo not given) | 0.9 | -9 | 3 | -5 | 2 | 4
CCn1c(-c2cc(-c3ccc(OC(C)C)cc3)nc3ccccc23)n[nH]c1=S | 2.2* | -15 | 5 | 3 | 4 | 0
Cc1nc2nc(SCC(N)=O)[nH]c2cc1Br | 2.2* | -13 | 12 | 2 | 34 | -1
CC(C)NC(=O)c1sc2nc(-c3cccs3)cc(-c3cccs3)c2c1N | 1.7 | -2 | 11 | -18 | -2 | 20
CCN1CCN(S(=O)(=O)c2ccc(OC)c(Br)c2)CC1 | 1.5 | -9 | 7 | -2 | 13 | 6
CN1CC=C2C(C#N)=C(N)C(C#N)(C#N)C(c3ccsc3)C2C1 (stereo not given) | 1 | 3 | 56* | 8 | -19 | -8
Cn1c(-c2ccc3c(c2)OCO3)cnc1N | 1.1 | 24 | 8 | 10 | 14 | -13
COC(=O)c1cc(C(=O)c2ccc(Cl)cc2Cl)cn1C | 0.9 | -10 | 0 | -2 | -9 | 6
Cn1c(C(=O)NCc2cccs2)cc2c(=O)n(C)c3ccccc3c21 | 0.9 | -22 | -2 | 15 | -18 | -18
Cc1ccc(S(=O)(=O)c2c(N)n(NC(=O)c3ccco3)c3nc4ccccc4nc23)cc1 | 0.8 | -4 | 9 | -4 | -24 | 3
SMILES | PLAP activator | PLK1 kinase inh | Rev-RRE block | LYP act | Plk1 PBD FP | PTPN22 inh 2
COc1ccc(OC)c(C(=O)CSc2nc3ncccc3[nH]2)c1 | 2.8* | nt | nt | nt | nt | nt
COC(=O)c1cc(NC(=O)c2ccccc2)c(=O)oc1C/C=N\OCc1ccc(Cl)cc1Cl | 1.4 | -4 | 48* | -7 | -8 | 8
C=CCN1C(=O)C2(NNc3ccccc3O2)c2ccccc21 (stereo not given) | 59 | -11 | 69* | 10 | -61 | -14
Nc1c(C(=O)Nc2nc3ccccc3s2)sc2nc(-c3cccs3)ccc12 | 1.4 | -18 | 133*[fluorescence artefact?] | -31 | -55 | 35*
O=C(O)C1C2CCC(O2)C1C(=O)NCCC1=CCCCC1 (stereo not given) | 1 | -3 | 7 | 12 | -20 | -15
CCc1ccc(S(=O)(=O)NCCc2cn3ccsc3n2)s1 | 2* | -3 | 4 | -7 | 5 | 7
CCCCn1c(CN(Cc2ccccc2)Cc2ccccc2)nc2c1c(=O)n(C)c(=O)n2C | nt | -4 | 3 | -3 | 30 | 2
CCN(CC)S(=O)(=O)c1cccc(C(=O)Nc2ccccc2C(=O)N2CCOCC2)c1 | 1.2 | nt | nt | nt | nt | nt
CCCCNC(=O)CCNS(=O)(=O)c1ccc(Br)cc1 | 0.9 | -5 | 2 | 12 | -20 | -14
COc1ccc(-n2nnnc2SCC(=O)c2ccc(O)c(O)c2)cc1 | 0.4 | 2 | 1 | -38 | 6 | 35*
CCOC(=O)c1ccc(Nc2cc(C)nc3ncnn23)cc1 | 2* | -8 | 19 | -5 | -30 | 2
COc1ccc(CSc2nnc(C)n2N)cc1 | 0.9 | -9 | 47* | 1 | -7 | -1
COc1ccccc1N=c1oc2cc(O)ccc2cc1C(N)=O | 0.9 | -3 | 63* | -3 | -59 | 0
CCc1cc(-c2n[nH]c(C)c2Oc2ccc(C(C)C)cc2)c(O)cc1O | 1.9 | -53 | 19 | -6 | -13 | 8
COc1cccc(/C=N/NC(=O)c2c(-c3ccccc3)noc2C)c1O | 2.2* | -28 | 0 | -6 | 1 | 11
Cc1c(-n2cc(C(=O)c3cc(Cl)ccc3O)cc(C#N)c2=O)c(=O)n(-c2ccccc2)n1C | 1.3 | -7 | 83*[fluorescence artefact?] | 15 | -107 | -12
CC(O)CNc1nc2ccccc2n1-c1ncnc2sc3c(c12)CCC3 (stereo not given) | 2.7* | -8 | 5 | -2 | -2 | 1
Cc1ccc(S(=O)(=O)NCc2nc3ccccc3[nH]2)cc1 | 2.3* | -9 | 7 | -1 | 25 | -3
C=CCNC(=O)NC(=O)COC(=O)c1cccnc1SC | 0.8 | -3 | 7 | 0 | 6 | 2
C=CCN1C(=O)C(O)(CC(=O)c2ccc(-n3cccc3)cc2)c2ccccc21 (stereo not given) | 1.3 | -13 | 2 | 0 | -13 | 2
CCOC(=O)c1[nH]nc(-c2cc(CC)c(O)cc2O)c1-c1cscn1 | 2.1* | -5 | 3 | 2 | -12 | 0
COc1ccc(N(CC(=O)Nc2ccc(C)c(C)c2)S(=O)(=O)c2c(C)n[nH]c2C)cc1 | 2.1* | 1 | 10 | -2 | -15 | 0

Assay outcomes (PubChem)
